Reference: ChEMBL document CHEMBL1781970, “Synthesis and antiproliferative evaluation of 23-hydroxybetulinic acid derivatives” (Eur J Med Chem, 2011)

Assays:
Assay type in all cases: functional, cell-based
A-375 = assay: Antiproliferative activity against human A375 cells after 72 hrs by MTT assay; conditions: A-375, 72 h
Method in brief: (§1)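 Cells grown in RPMI 1640 with 10% FBS and 1% penicillin-streptomycin at 37 °C, 5% CO2, then seeded overnight in 96-well plates. Test compounds were dissolved in DMSO (doxorubicin control in PBS) and given at various concentrations for 72 h at 37 °C. MTT (5 mg/mL in PBS) was added for 4 h and OD read at 570 nm. IC50 was taken from dose-response curves; mean ± SD, ≥3 independent experiments.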

MCF7 = assay: Antiproliferative activity against human MCF7 cells after 72 hrs by MTT assay; conditions: MCF7, 72 h; method in brief: as §1
HepG2 = assay: Antiproliferative activity against human HepG2 cells after 72 hrs by MTT assay; conditions: HepG2, 72 h; method in brief: as §1
B16 = assay: Antiproliferative activity against mouse B16 cells after 72 hrs by MTT assay; conditions: B16, 72 h; method in brief: as §1
HeLa = assay: Antiproliferative activity against human HeLa cells after 72 hrs by MTT assay; method in brief: as §1

IC50 (A-375) [µM]	IC50 (MCF7) [µM]	IC50 (HepG2) [µM]	IC50 (B16) [µM]	IC50 (HeLa) [µM]	SMILES
5.72	15.9	7.43	> 100	16.4	C=C(C)[C@@H]1CC[C@]2(C(=O)OC/C=C/CO)CC[C@]3(C)[C@H](CC[C@@H]4[C@@]5(C)CC[C@H](OC(C)=O)[C@@](C)(COC(C)=O)[C@@H]5CC[C@]43C)[C@@H]12
8.42	6.86	11.1	9.57	10.8	C=C(C)[C@@H]1CC[C@]2(C(=O)N3CCC(N4CCCCC4)CC3)CC[C@]3(C)[C@H](CC[C@@H]4[C@@]5(C)CC[C@H](OC(C)=O)[C@@](C)(COC(C)=O)[C@@H]5CC[C@]43C)[C@@H]12
1.81	16.1	3.91	4.75	17.9	C=C(C)[C@@H]1CC[C@]2(C(=O)NCCCCn3nnc(-c4ccccn4)n3)CC[C@]3(C)[C@H](CC[C@@H]4[C@@]5(C)CC[C@H](OC(C)=O)[C@@](C)(COC(C)=O)[C@@H]5CC[C@]43C)[C@@H]12
19	47.1	8.41	> 100	9.84	C=CCN(CC=C)C(=O)[C@]12CC[C@@H](C(=C)C)[C@@H]1[C@H]1CC[C@@H]3[C@@]4(C)CC[C@H](OC(C)=O)[C@@](C)(COC(C)=O)[C@@H]4CC[C@@]3(C)[C@]1(C)CC2
9.99	3.93	7.99	4.61	7.39	C=C(C)[C@@H]1CC[C@]2(C(=O)NCCN)CC[C@]3(C)[C@H](CC[C@@H]4[C@@]5(C)CC[C@H](OC(C)=O)[C@@](C)(COC(C)=O)[C@@H]5CC[C@]43C)[C@@H]12
4.33	26.4	9.74	18.5	7.47	C=C(C)[C@@H]1CC[C@]2(C(=O)N3CCOCC3)CC[C@]3(C)[C@H](CC[C@@H]4[C@@]5(C)CC[C@H](OC(C)=O)[C@@](C)(COC(C)=O)[C@@H]5CC[C@]43C)[C@@H]12
18.8	4.89	17.7	13.1	18.8	C=C(C)[C@@H]1CC[C@]2(C(=O)N3CCNCC3)CC[C@]3(C)[C@H](CC[C@@H]4[C@@]5(C)CC[C@H](OC(C)=O)[C@@](C)(COC(C)=O)[C@@H]5CC[C@]43C)[C@@H]12
8.71	97.6	12.3	24.2	9.18	C=C(C)[C@@H]1CC[C@]2(C(=O)OCCN3CCOCC3)CC[C@]3(C)[C@H](CC[C@@H]4[C@@]5(C)CC[C@H](OC(C)=O)[C@@](C)(COC(C)=O)[C@@H]5CC[C@]43C)[C@@H]12
5.83	27.2	9.78	93.7	9.78	C=C(C)[C@@H]1CC[C@]2(C(=O)N3CCC[C@H]3C(=O)OC)CC[C@]3(C)[C@H](CC[C@@H]4[C@@]5(C)CC[C@H](OC(C)=O)[C@@](C)(COC(C)=O)[C@@H]5CC[C@]43C)[C@@H]12
4.83	2.93	9.57	8.38	8.92	C=C(C)[C@@H]1CC[C@]2(C(=O)NCCN)CC[C@]3(C)[C@H](CC[C@@H]4[C@@]5(C)CC[C@H](O)[C@@](C)(CO)[C@@H]5CC[C@]43C)[C@@H]12
25.1	19.8	42	42.7	34.3	C=C(C)[C@@H]1CC[C@]2(C(=O)N3CCOCC3)CC[C@]3(C)[C@H](CC[C@@H]4[C@@]5(C)CC[C@H](O)[C@@](C)(CO)[C@@H]5CC[C@]43C)[C@@H]12
2.3	2.27	8.85	4.39	7.12	C=C(C)[C@@H]1CC[C@]2(C(=O)N3CCNCC3)CC[C@]3(C)[C@H](CC[C@@H]4[C@@]5(C)CC[C@H](O)[C@@](C)(CO)[C@@H]5CC[C@]43C)[C@@H]12
21.5	17.2	10.7	23.7	19.5	C=C(CO)[C@@H]1CC[C@]2(C(=O)OC(C)C)CC[C@]3(C)[C@H](CC[C@@H]4[C@@]5(C)CC[C@H](OC(C)=O)[C@@](C)(COC(C)=O)[C@@H]5CC[C@]43C)[C@@H]12
34.7	14.1	15.8	49.5	23.3	C=C(CO)[C@@H]1CC[C@]2(C(=O)OC(C)(C)C)CC[C@]3(C)[C@H](CC[C@@H]4[C@@]5(C)CC[C@H](OC(C)=O)[C@@](C)(COC(C)=O)[C@@H]5CC[C@]43C)[C@@H]12
12.5	33.6	18.7	41.8	17.8	C=C(CO)[C@@H]1CC[C@]2(C(=O)OCC3CCCO3)CC[C@]3(C)[C@H](CC[C@@H]4[C@@]5(C)CC[C@H](OC(C)=O)[C@@](C)(COC(C)=O)[C@@H]5CC[C@]43C)[C@@H]12 (some centres undefined)
7.8	15.1	10.7	35.9	20.8	C=C(CO)[C@@H]1CC[C@]2(C(=O)OCCC(C)C)CC[C@]3(C)[C@H](CC[C@@H]4[C@@]5(C)CC[C@H](OC(C)=O)[C@@](C)(COC(C)=O)[C@@H]5CC[C@]43C)[C@@H]12
31.8	17.3	20.7	39.3	18.3	C=C(CO)[C@@H]1CC[C@]2(C(=O)N3CCOCC3)CC[C@]3(C)[C@H](CC[C@@H]4[C@@]5(C)CC[C@H](OC(C)=O)[C@@](C)(COC(C)=O)[C@@H]5CC[C@]43C)[C@@H]12
53.7	22.2	11.3	64.3	11	C=C(CO)[C@@H]1CC[C@]2(C(=O)N3CCCCC3)CC[C@]3(C)[C@H](CC[C@@H]4[C@@]5(C)CC[C@H](OC(C)=O)[C@@](C)(COC(C)=O)[C@@H]5CC[C@]43C)[C@@H]12
11.8	32	10	69	13.1	C=C(CO)[C@@H]1CC[C@]2(C(=O)N3CCC[C@H]3C(=O)OC)CC[C@]3(C)[C@H](CC[C@@H]4[C@@]5(C)CC[C@H](OC(C)=O)[C@@](C)(COC(C)=O)[C@@H]5CC[C@]43C)[C@@H]12
21.2	16.6	21	38.6	22.3	C=C(CO)[C@@H]1CC[C@]2(C(=O)OC(C)C)CC[C@]3(C)[C@H](CC[C@@H]4[C@@]5(C)CC[C@H](O)[C@@](C)(CO)[C@@H]5CC[C@]43C)[C@@H]12
42.7	16.4	22.7	84.1	30.7	C=C(CO)[C@@H]1CC[C@]2(C(=O)OC(C)(C)C)CC[C@]3(C)[C@H](CC[C@@H]4[C@@]5(C)CC[C@H](O)[C@@](C)(CO)[C@@H]5CC[C@]43C)[C@@H]12
17.9	12.5	34.6	51.2	20.9	C=C(CO)[C@@H]1CC[C@]2(C(=O)OCCC(C)C)CC[C@]3(C)[C@H](CC[C@@H]4[C@@]5(C)CC[C@H](O)[C@@](C)(CO)[C@@H]5CC[C@]43C)[C@@H]12
5.01	8.95	12.1	11.3	8.27	C=C(C)[C@@H]1CC[C@]2(C(=O)NCC(=O)N[C@@H](C)C(=O)OC)CC[C@]3(C)[C@H](CC[C@@H]4[C@@]5(C)CC[C@H](O)[C@@](C)(CO)[C@@H]5CC[C@]43C)[C@@H]12
3.34	7.58	9.33	8.23	4.84	C=C(C)[C@@H]1CC[C@]2(C(=O)NCC(=O)N3CCC[C@H]3C(=O)OC)CC[C@]3(C)[C@H](CC[C@@H]4[C@@]5(C)CC[C@H](O)[C@@](C)(CO)[C@@H]5CC[C@]43C)[C@@H]12
18.4	17.2	32.4	22.2	22.1	C=C(C)[C@@H]1CC[C@]2(C(=O)NCC(=O)N[C@@H](C)C(=O)O)CC[C@]3(C)[C@H](CC[C@@H]4[C@@]5(C)CC[C@H](O)[C@@](C)(CO)[C@@H]5CC[C@]43C)[C@@H]12
9.23	9.95	18.5	7.25	12.5	C=C(C)[C@@H]1CC[C@]2(C(=O)O)CC[C@]3(C)[C@H](CC[C@@H]4[C@@]5(C)CC[C@H](O)[C@@](C)(COC(=O)N6CCC(N7CCCCC7)CC6)[C@@H]5CC[C@]43C)[C@@H]12
20.4	17.6	10.3	8.69	20.6	C=C(C)[C@@H]1CC[C@]2(C(=O)N3CCC(N4CCCCC4)CC3)CC[C@]3(C)[C@H](CC[C@@H]4[C@@]5(C)CC[C@@H]6OC(=O)OC[C@@]6(C)[C@@H]5CC[C@]43C)[C@@H]12
0.13	0.19	–	0.14	0.13	COc1cccc2c1C(=O)c1c(O)c3c(c(O)c1C2=O)C[C@@](O)(C(=O)CO)C[C@@H]3O[C@H]1C[C@H](N)[C@H](O)[C@H](C)O1 [DOXORUBICIN]

SMILES	IC50 (A-375) [µM]	IC50 (MCF7) [µM]	IC50 (HepG2) [µM]	IC50 (B16) [µM]	IC50 (HeLa) [µM]
C=C(C)[C@@H]1CC[C@]2(C(=O)N3CCC(N4CCCCC4)CC3)CC[C@]3(C)[C@H](CC[C@@H]4[C@@]5(C)CC[C@H](O)[C@@](C)(CO)[C@@H]5CC[C@]43C)[C@@H]12	9.67	6.78	12.6	5.71	8.42
